Series [1] relates to Radical scavenging activity. The experiment in a line: Antioxidant activity assessed as DPPH free radical scavenging activity at 5 to 100 uM after 30 min by spectrophotometric analysis. It is filed as functional. In short, it runs like this:
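DPPH reduction by the compounds was read spectrophotometrically at 517 nm after 30 min. 100% DMSO served as the blank and quercetin as the reference scavenger.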
(In general: DPPH is a stable violet radical that fades when it is reduced.)

For series [2], the system named is Trifolium pratense. The experiment in a line: Herbicidal activity against Trifolium pratense var. Kenland (red clover) assessed as inhibition of seed germination after 48 hr. The note with it: read-out: I50. It is filed as functional, organism-based.
Series [3] deals with Lolium multiflorum. The experiment in a line: Herbicidal activity against Lolium multiflorum var. Gulf (Italian ryegrass) assessed as inhibition of seed germination after 48 hr. It is filed as functional, organism-based. The settings on record: read-out: I50.
The next series deals with Artemia salina. The experiment in a line: Toxicity in Artemia salina (brine shrimp) larvae assessed as mortality. The settings on record: in vivo. The format is organism-based. In short, it runs like this: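 Brine shrimp lethality test on *Artemia salina* larvae, run across several concentrations up to a top level of 1000 µM. Mortality was scored at each concentration, and LC50 values in µM were derived from the concentration–mortality data.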

A further series deals with Phaseolus vulgaris. The experiment in a line: Herbicidal activity against Phaseolus vulgaris assessed as inhibition of mitochondrial oxygen uptake. The format is functional, organism-based. The note with it: read-out: I50.
Series [4] concerns Lactuca sativa. Briefly: Herbicidal activity against Lactuca sativa var.Roman (lettuce) assessed as inhibition of seed germination after 48 hr. The settings on record: read-out: I50. It is filed as functional, organism-based.
In series [5] the test system is Trifolium pratense. The experiment in a line: Herbicidal activity against Trifolium pratense var. Kenland (red clover) assessed as inhibition of seed respiration during germination after 72 hr by polarographic analysis. The format is functional, organism-based. In short, it runs like this:
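Red clover seeds were exposed to the bismuthines during germination, with respiration followed over the imbibition time. Values were taken at 72 h as the concentration giving 50% inhibition of seed respiration, using means of three experiments.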

Another series concerns Physalis ixocarpa. Briefly: Herbicidal activity against Physalis ixocarpa assessed as inhibition of seed respiration during germination after 72 hr by polarographic analysis. The format is functional, organism-based.
Series [6] concerns Lolium multiflorum. The experiment in a line: Herbicidal activity against Lolium multiflorum var. Gulf (Italian ryegrass) seedlings assessed as root length rate at 0.5 uM after 48 hr relative to control. It is filed as functional, organism-based. In short, it runs like this:
(§1)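 Italian ryegrass seedlings grown with 0, 0.5, 1, 3, 5, 7.5 or 10 µM of each bismuthine. Shoot and root lengths were measured at 48 h and expressed as a percentage of the average untreated control length.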

Series [7] relates to Lactuca sativa. The experiment in a line: Herbicidal activity against Lactuca sativa var.Roman (lettuce) seedlings assessed as shoot length at 10 uM after 120 hr (reference value: 27 to 31 mm). The format is functional, organism-based.
Series [8] relates to Lolium multiflorum. The experiment in a line: Herbicidal activity against Lolium multiflorum var. Gulf (Italian ryegrass) seedlings assessed as root length rate at 7.5 uM after 48 hr relative to control. It is filed as functional, organism-based. In short, it runs like this:
as §1

Series [9] relates to Lactuca sativa. The experiment in a line: Herbicidal activity against Lactuca sativa var.Roman (lettuce) seedlings assessed as seed germination rate at 7.5 uM after 48 hr relative to control. The format is functional, organism-based.
For series [10], the system named is Lactuca sativa. The experiment in a line: Herbicidal activity against Lactuca sativa var.Roman (lettuce) seedlings assessed as root length at 5 uM after 120 hr (reference value: 18 to 19 mm). The format is functional, organism-based.
Series [11] relates to Lolium multiflorum. Briefly: Herbicidal activity against Lolium multiflorum var. Gulf (Italian ryegrass) seedlings assessed as root length rate at 3 uM after 48 hr relative to control. It is filed as functional, organism-based. In short, it runs like this: as §1
Series [12] has as its system Lolium multiflorum. Briefly: Herbicidal activity against Lolium multiflorum var. Gulf (Italian ryegrass) seedlings assessed as shoot length rate at 1 uM after 48 hr relative to control. It is filed as functional, organism-based. In short, it runs like this: as §1
Series [13] relates to Lactuca sativa. Briefly: Herbicidal activity against Lactuca sativa var.Roman (lettuce) seedlings assessed as seed germination rate at 0.5 uM after 48 hr relative to control. It is filed as functional, organism-based.
Series [14] relates to Lolium multiflorum. Briefly: Herbicidal activity against Lolium multiflorum var. Gulf (Italian ryegrass) seedlings assessed as shoot length rate at 10 uM after 48 hr relative to control. It is filed as functional, organism-based. In short, it runs like this: as §1
For series [15], the system named is Lolium multiflorum. Briefly: Herbicidal activity against Lolium multiflorum var. Gulf (Italian ryegrass) seedlings assessed as shoot length rate at 3 uM after 48 hr relative to control. The format is functional, organism-based. In short, it runs like this: as §1
Series [16] deals with Lactuca sativa. Briefly: Herbicidal activity against Lactuca sativa var.Roman (lettuce) seedlings assessed as root length at 25 uM after 120 hr (reference value: 18 to 19 mm). It is filed as functional, organism-based.
The subject of series [17] is Lactuca sativa. The experiment in a line: Herbicidal activity against Lactuca sativa var.Roman (lettuce) seedlings assessed as shoot length at 75 uM after 120 hr (reference value: 27 to 31 mm). It is filed as functional, organism-based.
The test system of series [18] is Lolium multiflorum. Briefly: Herbicidal activity against Lolium multiflorum var. Gulf (Italian ryegrass) seedlings assessed as root length rate at 10 uM after 48 hr relative to control. The format is functional, organism-based. In short, it runs like this:
as §1

Series [19] deals with Lactuca sativa. Briefly: Herbicidal activity against Lactuca sativa var.Roman (lettuce) seedlings assessed as seed germination rate at 5 uM after 48 hr relative to control. The format is functional, organism-based.
Series [20] has as its system Lactuca sativa. The experiment in a line: Herbicidal activity against Lactuca sativa var.Roman (lettuce) seedlings assessed as seed germination rate at 3 uM after 48 hr relative to control. The format is functional, organism-based.
The subject of series [21] is Lactuca sativa. Briefly: Herbicidal activity against Lactuca sativa var.Roman (lettuce) seedlings assessed as root length at 50 uM after 120 hr (reference value: 18 to 19 mm). It is filed as functional, organism-based.
The test system of series [22] is Lactuca sativa. The experiment in a line: Herbicidal activity against Lactuca sativa var.Roman (lettuce) seedlings assessed as seed germination rate at 10 uM after 48 hr relative to control. The format is functional, organism-based.
Series [23] relates to Lactuca sativa. Briefly: Herbicidal activity against Lactuca sativa var.Roman (lettuce) seedlings assessed as inhibition of seed germination at 5 uM after 48 hr. It is filed as functional, organism-based.
The subject of series [24] is Lactuca sativa. Briefly: Herbicidal activity against Lactuca sativa var.Roman (lettuce) seedlings assessed as root length at 75 uM after 120 hr (reference value: 18 to 19 mm). It is filed as functional, organism-based.
Series [25] deals with Radical scavenging activity. The experiment in a line: Antioxidant activity assessed as DPPH free radical scavenging activity at 5 to 100 uM after 30 min by TLC autographic assay. The format is functional.
The test system of series [26] is Lactuca sativa. Briefly: Herbicidal activity against Lactuca sativa var.Roman (lettuce) seedlings assessed as partial inhibition of hypocotyle growth up to 10 uM after 48 hr. It is filed as functional, organism-based.
Series [27] relates to Lactuca sativa. The experiment in a line: Herbicidal activity against Lactuca sativa var.Roman (lettuce) seedlings assessed as shoot length at 5 uM after 120 hr (reference value: 27 to 31 mm). The format is functional, organism-based.
Series [28] relates to Lactuca sativa. Briefly: Herbicidal activity against Lactuca sativa var.Roman (lettuce) seedlings assessed as root length at 10 uM after 120 hr (reference value: 18 to 19 mm). The format is functional, organism-based.
The test system of series [29] is Lolium multiflorum. The experiment in a line: Herbicidal activity against Lolium multiflorum var. Gulf (Italian ryegrass) assessed as inhibition of seed respiration during germination after 72 hr by polarographic analysis. It is filed as functional, organism-based.
Series [30] deals with Lolium multiflorum. Briefly: Herbicidal activity against Lolium multiflorum var. Gulf (Italian ryegrass) seedlings assessed as shoot length rate at 0.5 uM after 48 hr relative to control. The format is functional, organism-based. In short, it runs like this: as §1
The test system of series [31] is Lolium multiflorum. Briefly: Herbicidal activity against Lolium multiflorum var. Gulf (Italian ryegrass) seedlings assessed as root length rate at 5 uM after 48 hr relative to control. The format is functional, organism-based. In short, it runs like this:
as §1

Series [32] deals with Lolium multiflorum. Briefly: Herbicidal activity against Lolium multiflorum var. Gulf (Italian ryegrass) seedlings assessed as shoot length rate at 5 uM after 48 hr relative to control. The format is functional, organism-based. In short, it runs like this: as §1
The test system of series [33] is Lactuca sativa. Briefly: Herbicidal activity against Lactuca sativa var.Roman (lettuce) seedlings assessed as seed germination rate at 1 uM after 48 hr relative to control. The format is functional, organism-based.
In series [34] the test system is Lolium multiflorum. Briefly: Herbicidal activity against Lolium multiflorum var. Gulf (Italian ryegrass) seedlings assessed as shoot length rate at 7.5 uM after 48 hr relative to control. The format is functional, organism-based. In short, it runs like this: as §1
Series [35] has as its system Lactuca sativa. Briefly: Herbicidal activity against Lactuca sativa var.Roman (lettuce) seedlings assessed as growth inhibition at 5 uM after 120 hr. It is filed as functional, organism-based.
For series [36], the system named is Lolium multiflorum. Briefly: Herbicidal activity against Lolium multiflorum var. Gulf (Italian ryegrass) seedlings assessed as root length rate at 1 uM after 48 hr relative to control. It is filed as functional, organism-based. In short, it runs like this: as §1
Series [37] deals with Trifolium pratense. Briefly: Herbicidal activity against Trifolium pratense var. Kenland (red clover) seedlings assessed as partial inhibition of hypocotyle growth up to 15 uM after 48 hr. It is filed as functional, organism-based.

pIC50: −log10 of the molar value. Calls of active or inactive are those of the source. The rule behind the calls is not given here.

Regarding `O=c1c(O)c(-c2ccc(O)c(O)c2)oc2cc(O)cc(O)c12`, the result in series [1] was Active.

What is called LC50 is the concentration lethal to half of the exposed cells or organisms. Take “TRIS(1-METHYL-2-PYRROLYL)BISMUTH [listing 1 of 2 here]”: the pIC50 with Trifolium pratense [2] is 5.12; in the series with Lolium multiflorum [3], 4.47; with Phaseolus vulgaris it was 4.77; in the series on Lactuca sativa [4], 4.47; with Trifolium pratense [5] (read-out: I50) it was 5.08. Besides, the LC50 with Artemia salina amounted to 638 µM.

For orientation: inhibition means the relative decrease from the control value, in per cent. For “TRIS(1-METHYL-2-PYRROLYL)BISMUTH [listing 2 of 2 here]”, the inhibition result in the series with Physalis ixocarpa and in the series on Lactuca sativa [23] was “Active” throughout. The Activity was found to be 112% with Lolium multiflorum [6]; 9 mm in the series with Lactuca sativa [7]; 60% in the series with Lolium multiflorum [8]; 65% with Lactuca sativa [9]; 30 mm with Lactuca sativa [10]; 76% in the series with Lolium multiflorum [11]. In addition, the Activity with Lolium multiflorum [12] worked out at 84%; with Lactuca sativa [13], 85%; in the series on Lolium multiflorum [14] it was 28%; with Lolium multiflorum [15], 82%; in the series with Lactuca sativa [16], 0 mm; with Lactuca sativa [17] it was 0 mm. For the same molecule, the Activity with Lolium multiflorum [18] was determined as 34%; in the series with Lactuca sativa [19], 76%; with Lactuca sativa [20], 80%; in the series with Lactuca sativa [21] it was 0 mm; in the series on Lactuca sativa [22], 60%; with Lactuca sativa [24], 0 mm. The Activity in the series with Lactuca sativa [27] came to 29 mm; with Lactuca sativa [28] it was 11 mm; with Lolium multiflorum [30] it was 93%; in the series on Lolium multiflorum [31] it was 46%; in the series with Lolium multiflorum [32], 66%; in the series on Lactuca sativa [33] it was 85%. Besides, the Activity in the series with Lolium multiflorum [34] was found to be 64%; in the series on Lolium multiflorum [36], 78%. Also, the result in [25] was inactive. Besides, the “growth inhibition (GI)” value with Lactuca sativa [26] and with Trifolium pratense [37] was “Active” in each case. Further, in the series with Lolium multiflorum [29], the inhibition result is “inactive”. The result in series [1] was Active. For the same molecule, the results for the inhibition in the series with Lactuca sativa [35] and in the series on Trifolium pratense [5] were 30% and “Dose-dependent effect”, respectively.
